ChEMBL document CHEMBL1139492, “Structure-activity relationships and effects on neuroactive steroid synthesis in a series of 2-phenylimidazo[1,2-a]pyridineacetamide peripheral benzodiazepine receptors ligands” (J Med Chem, 2005)

How the values were obtained:
Rattus norvegicus [1] = test: Effect of the 25 mg/kg compound on progesterone concentration in rat plasma after 30 min of intraperitoneal administration; type: functional, organism-based; set-up: dose 25 mg/kg
How it was run: (§1)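 Male Sprague–Dawley rats, about 60 days old, given 25 mg/kg ip in saline with three drops Tween 80 per 5 mL, 0.3 mL/100 g; sampled 30 min later. Brain taken after focused microwave irradiation of the head, plasma after guillotine. Cortex and plasma extracted with ethyl acetate; steroids measured by radioimmunoassay. Results in ng/g tissue, at least eight rats per group, compared with vehicle-treated rats.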

Rattus norvegicus [2] = test: Effect of the 25 mg/kg compound on 3-alpha,5alpha-THDOC concentration in rat plasma after 30 min of intraperitoneal administration; type: functional, organism-based; set-up: dose 25 mg/kg; how it was run: as §1
Rattus norvegicus [3] = test: Effect of the 25 mg/kg compound on 3-alpha,5alpha-THPROG concentration in rat plasma after 30 min of intraperitoneal administration; type: functional, organism-based; set-up: dose 25 mg/kg; how it was run: as §1
Rattus norvegicus [4] = test: Effect of the 25 mg/kg compound on progesterone concentration in rat cerebral cortex after 30 min of intraperitoneal administration; type: functional, organism-based; set-up: dose 25 mg/kg; how it was run: as §1
Rattus norvegicus [5] = test: Effect of the 25 mg/kg compound on 3-alpha,5alpha-THDOC concentration in rat cerebral cortex after 30 min of intraperitoneal administration; type: functional, organism-based; set-up: dose 25 mg/kg; how it was run: as §1
Rattus norvegicus [6] = test: Effect of the 25 mg/kg compound on 3-alpha,5alpha-THPROG concentration in rat cerebral cortex after 30 min of intraperitoneal administration; type: functional, organism-based; set-up: dose 25 mg/kg; how it was run: as §1
[7] = target: GABA-A receptor; anion channel; test: Displacement of [3H]flunitrazepam from central benzodiazepine GABA-A receptor of rat cerebral cortex; type: tissue-based
How it was run: (§2)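 Rat cerebral cortex homogenised in 50 vol ice-cold 50 mM Tris-HCl pH 7.4, spun twice at 20 000g for 10 min. Membranes (0.4–0.5 mg protein) incubated with [3H]flunitrazepam for 60 min at 0 °C. Rapid filtration on GF/B filters, scintillation counting. Nonspecific binding with 5 μM diazepam. Means of three experiments in duplicate; Ki reported.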

[8] = target: GABA-A receptor; anion channel; test: Inhibitory concentration of central benzodiazepine GABA-A receptor of rat cerebral cortex; type: tissue-based; how it was run: as §2
Translocator protein [9] = target: T1, Translocator protein (Rattus norvegicus, UniProt P16257); test: Displacement of [3H]-PK11195 from peripheral benzodiazepine receptor of rat ovary; type: tissue-based, Female gonad
How it was run: (§3)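 Rat tissue (cerebral cortex, ovary) homogenised in 50 vol PBS pH 7.4 at 4 °C, spun at 40 000g for 30 min, washed, resuspended in 10 vol PBS. […] Filtration on polyethyleneimine-soaked GF/B filters, scintillation counting. […] Means of three experiments in duplicate; Ki reported.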

Translocator protein [10] = target: T1, Translocator protein; test: Displacement of [3H]PK11195 from peripheral benzodiazepine receptor of rat cerebral cortex; type: tissue-based; how it was run: as §3
[11] = target: Benzodiazepine receptors; peripheral & central (Rattus norvegicus) (UniProt O09028+P15431+P18506+P18508+P19969+P20236+P23574+P23576+P28471+P28473+P30191+P62813+P63079+P63138+Q91ZM7+Q9ES14+P16257); test: Ratio of inhibition for peripheral benzodiazepine receptor of rat ovary and central benzodiazepine GABA-A receptor; type: tissue-based; set-up: scale not given here; conditions: Female gonad
Translocator protein [12] = target: T1, Translocator protein; test: Inhibitory concentration against peripheral benzodiazepine receptor of rat ovary; type: tissue-based, Female gonad; how it was run: as §3
Translocator protein [13] = target: T1, Translocator protein; test: Inhibitory concentration against peripheral benzodiazepine receptor of rat cerebral cortex; type: tissue-based; how it was run: as §3

T1 sequence (P16257 whole entry, looked up): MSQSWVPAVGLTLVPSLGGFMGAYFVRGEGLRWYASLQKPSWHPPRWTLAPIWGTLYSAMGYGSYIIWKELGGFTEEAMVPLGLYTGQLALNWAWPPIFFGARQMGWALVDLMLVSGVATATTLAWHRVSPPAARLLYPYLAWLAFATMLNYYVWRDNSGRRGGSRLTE

Row | Compound | Concentration (Rattus norvegicus [1]) | Concentration (Rattus norvegicus [2]) | Concentration (Rattus norvegicus [3]) | Concentration (Rattus norvegicus [4]) | Concentration (Rattus norvegicus [5]) | Concentration (Rattus norvegicus [6]) | Ki [7] | pIC50 [8] | Ki (Translocator protein [9]) | Ki (Translocator protein [10]) | Selectivity index [11] | IC50 (Translocator protein [12]) | IC50 (Translocator protein [13])
1 | CCCCN(C(=O)Cc1c(-c2ccccc2)nc2c(Cl)cc(Cl)cn12)c1ccccc1 | 17.3 ng/mL | 8.9 ng/mL | 21.3 ng/mL | 5.8 ng/g | 2.6 ng/g | 16.3 ng/g | 6880 nM | 5 | 3.5 nM | 6.78 nM | 3.34 | 4.6 nM | 11.5 nM
2 | CN(C(=O)Cc1c(-c2ccc(Cl)cc2)nc2c(Cl)cc(Cl)cn12)c1ccccc1 | 13.9 ng/mL | 8.3 ng/mL | 20.3 ng/mL | 7.2 ng/g | 2.8 ng/g | 7.4 ng/g | 6880 nM | 5 | 1.27 nM | 0.203 nM | 3.77 | 1.7 nM | 0.33 nM
3 | CCCCN(C)C(=O)Cc1c(-c2ccc(Cl)cc2)nc2c(Cl)cc(Cl)cn12 | 14.9 ng/mL | 8.1 ng/mL | 16.2 ng/mL | 8.9 ng/g | 3.9 ng/g | 7.4 ng/g | 6880 nM | 5 | 2.46 nM | 0.302 nM | 3.48 | 3.3 nM | 0.45 nM
4 | CCCCN(CCCC)C(=O)Cc1c(-c2ccc(Cl)cc2)nc2c(Cl)cc(Cl)cn12 | 19 ng/mL | 16.2 ng/mL | 27.5 ng/mL | 11.5 ng/g | 3.5 ng/g | 9.1 ng/g | 7750 nM | 5 | 13.2 nM | 2.68 nM | 2.73 | 18.6 nM | 5.2 nM
5 | C=CCN(CC=C)C(=O)Cc1c(-c2ccc(Cl)cc2)nc2c(Cl)cc(Cl)cn12 | 12.2 ng/mL | 9 ng/mL | 18.1 ng/mL | 11.5 ng/g | 3.2 ng/g | 8.6 ng/g | 7750 nM | 5 | 4.06 nM | 4.77 nM | 3.25 | 5.6 nM | 8.09 nM
